ABCG2 inh: inhibitors of human ABCG2 transporter, ABCB1 counter-screen. AID 1325. IgMXP3 cells, JC-1 efflux, flow cytometry. Q9UNQ0. 190,000 compounds, 0.1% hits. inhibition, % at 6.6 µM;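 active = inhibition above 80%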
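Times: 10 min at 25 °C | Test system: Two drug-resistant human cell lines, ABCG2 and ABCB1 | Quantity: 3 million cells/mL final, two lines in 1:1 ratio | Signal: Flow cytometry, 530 nm JC-1 signal | Dosing: Compound at 6.6 µM | Controls: Nicardipine and DMSO wells | Reagent: JC-1 as fluorescent efflux pump substrate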
RGS7-Gao: regulators of human RGS7-Galphao interaction | P09471 | Multiplexed bead flow cytometry, RGS7-Galphao binding; actives lie on both sides | binding response (% of control), % at 10 µM | 220,000 compounds, 0.35% hits | AID 1439; in the data active = binding response below about 49% or above about 150%; inconclusive = no clear call, values can overlap the other calls; inactive = in between;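 also: fluorescent Galphao held in activated GDP-AlF4 state binding bead-coupled RGS7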
RGS16-Gao: RGS16-Galphao interaction regulator (human). binding response (% of control), % at 10 µM. bead-based flow cytometry RGS16-Galphao binding, fluorescence; actives lie on both sides. 220,000 compounds, 0.38% hits. O15492+P09471;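 also: Galphao activated by GDP with aluminum fluoride before binding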
RGS4-Gao reg: modulates binding of RGS4 to human Galphao. binding response (% of control), % at 10 µM. P09471. 220,000 compounds, 0.33% hits. Multiplexed bead flow cytometry; actives lie on both sides. AID 1415; in the data active = binding response below about 49% or above about 150%; inactive = in between;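 also: fluorescent Galphao activated with aluminum fluoride binding bead-coupled RGS4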
ABCB1 block: inhibitors of human ABCB1 transporter, ABCG2 counter-screen; P08183; CCRF-Adr cells, JC-1 efflux, flow cytometry; inhibition, % at 6.6 µM; 190,000 compounds, 0.067% hits; in the data active = inhibition above about 40%;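 also: higher value means more JC-1 retained so stronger ABCB1 efflux block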
RGS8-Gao reg: modulates binding of RGS8 to human Galphao. 220,000 compounds, 0.34% hits. AID 1423. multiplexed bead flow cytometry; actives lie on both sides. response (percent of control binding), % at 10 µM; in the data active = response below about 60% or above about 140%; inactive = in between;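 also: Galphao activated as the GDP aluminium fluoride complex binding bead-coupled RGS8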
RGS-Gao: RGS4-Galphao interaction regulator (human) | shares compounds with RGS16-Gao | multiplexed bead flow cytometry, RGS–Galpha-o binding | RGS4–Galpha-o binding response, % at 10 µM | 1,600 compounds, 99% hits | AID 1504;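 also: fluorescently labeled Galpha-o bound to GDP with aluminium fluoride binding biotinylated RGS beads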
Biotin-avidin: interferes with biotinylated probe binding to avidin beads | shares compounds with RGS16-Gao | streptavidin beads, fluorescein-biotin binding, flow cytometry | 1,700 tested, under 10 active | AID 1783 | inhibition, % at 10 µM;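 active = inhibition above 50%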;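 also: median green fluorescence of gated singlet beads compared with DMSO control wells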
RGS8-Gao single: RGS8-Galphao interaction regulation, single point confirmation; shares compounds with RGS16-Gao; bead-based flow cytometry RGS8-Galphao binding, fluorescence; actives lie on both sides; binding response (% of control), % at 10 µM; 1,700 compounds, 3% hits; AID 1836; in the data active = binding response below about 72% or above about 130%; inactive = in between;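 also: Galphao activated as GDP AlF4 complex before binding bead RGS8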
RGS7-Gao single: RGS7-Galphao interaction regulation, single point confirmation; 1,700 compounds, 7.8% hits; response (percent of control binding), % at 10 µM; shares compounds with RGS16-Gao; bead-based flow cytometry RGS7-Galphao binding; actives lie on both sides; in the data active = response below about 75% or above about 130%; inactive = in between;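 also: fluorescent Galphao activated with GDP and aluminum fluoride binding bead-coupled RGS7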
RGS16-Gao conf: confirmation of regulators of human RGS16-Galphao interaction. response (% of control binding), % at 10 µM. 1,700 compounds, 4% hits. bead-based flow cytometry, RGS16-Galphao binding; actives lie on both sides. shares compounds with RGS16-Gao; in the data active = response below about 74% or above about 130%; inactive = in between;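 also: Galphao activated as the GDP aluminium fluoride complex binding bead-coupled RGS16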
RGS4-Gao confirm: RGS4-Galphao interaction regulation, single point confirmation. shares compounds with RGS16-Gao. RGS4-Galphao binding, multiplexed bead flow cytometry; actives lie on both sides. binding response (% of control), % at 10 µM. 1,700 compounds, 4% hits. AID 1840; in the data active = binding response below about 74% or above about 130%; inactive = in between
RGS19-Gao conf: confirmation of regulators of human RGS19-Galphao interaction; shares compounds with RGS16-Gao; bead-based flow cytometry RGS19-Galphao binding; actives lie on both sides; response (percent of control binding), % at 10 µM; 1,700 compounds, 5% hits; in the data active = response below about 50% or above about 160%; inactive = in between
Each line names hits and unclear results; the compound was inactive in the other large screens (follow-up assays come after a bar, where shown); [ ] = remark or other dose. Only some compounds are listed: those with a hit (about 0.83% of all), similar ones and a draw of the others. Unless noted, no rule for the calls is given here.

CCOc1ccc(C(=O)Nc2ccc(-c3nc4ccccc4[nH]3)cc2)cc1[N+](=O)[O-]	none
C[n+]1cccc(C(=O)NCC2CCCO2)c1 (stereo not given)	RGS16-Gao 308[activator], RGS8-Gao reg 147[activator] (no result: ABCG2 inh, ABCB1 block) | RGS-Gao 117 | Biotin-avidin inactive | RGS8-Gao single inactive | RGS7-Gao single inactive | RGS16-Gao conf inactive | RGS4-Gao confirm inactive | RGS19-Gao conf inactive
Cc1nc(N)nc(COc2ccccc2)n1	RGS7-Gao inconclusive (no result: ABCG2 inh, ABCB1 block)
Nc1ccc2oc(-c3ccccc3Cl)cc(=O)c2c1O	RGS7-Gao 167[activator], RGS4-Gao reg 184[activator] | Biotin-avidin inactive | RGS8-Gao single inactive | RGS7-Gao single inactive | RGS16-Gao conf inactive | RGS4-Gao confirm inactive | RGS19-Gao conf inactive
Cc1ccccc1/C=C\c1nc2ccccc2c(=O)[nH]1	none
O=C(CN1CCN(Cc2ccc(Cl)cc2)C1=O)NCCCN1CCOCC1	RGS7-Gao 8.9, RGS16-Gao 13, RGS4-Gao reg 18, RGS8-Gao reg 14 | Biotin-avidin inactive | RGS8-Gao single inactive | RGS7-Gao single inactive | RGS16-Gao conf inactive | RGS4-Gao confirm inactive | RGS19-Gao conf inactive
O=S(=O)(/C=C/c1ccccc1)N1CCN(c2nc(-c3ccccc3)nc3ccccc23)CC1	RGS7-Gao inconclusive
CCC(=O)Nc1sc2c(c1C(N)=O)CCC2	RGS7-Gao 7.2, RGS16-Gao -7.4, RGS4-Gao reg 15.7, RGS8-Gao reg 11.6 | Biotin-avidin inactive | RGS8-Gao single inactive | RGS7-Gao single inactive | RGS16-Gao conf inactive | RGS4-Gao confirm inactive | RGS19-Gao conf inactive
COc1ccc(OCC(=O)Nc2ccccc2OC)cc1	RGS8-Gao reg 153[activator] | RGS-Gao 116 | Biotin-avidin inactive | RGS8-Gao single inactive | RGS7-Gao single inactive | RGS16-Gao conf inactive | RGS4-Gao confirm inactive | RGS19-Gao conf inactive
CCN1CCc2nc3ccccc3c(C(=O)Nc3ccc(C#N)cc3)c2C1	RGS7-Gao inconclusive
CC(OC(=O)c1ccccc1NS(=O)(=O)c1cccc(N)c1)C(=O)N(C)Cc1ccccc1 (stereo not given)	RGS16-Gao 12 | RGS-Gao 91 | Biotin-avidin inactive | RGS8-Gao single inactive | RGS7-Gao single inactive | RGS16-Gao conf inactive | RGS4-Gao confirm inactive | RGS19-Gao conf inactive
O=C(Cn1nc(C(=O)O)c2ccccc2c1=O)Nc1ccc2c(c1)OCO2	RGS7-Gao inconclusive (no result: ABCG2 inh, ABCB1 block)
Cc1ccc(-c2nnn(CC(=O)Nc3nnc(C(C)C)s3)n2)cc1	none
CCO[C@@H]1OC(C(=O)N2CCN(Cc3ccc4c(c3)OCO4)CC2)=C[C@H](c2csc3ccccc23)[C@H]1CCCO	none
O=c1c2c(nc3nc(NCc4ccccc4Cl)[nH]n13)CCC2	none
CCOCCCNS(=O)(=O)c1ccc(NC(=O)C2CC(=O)N(c3ccc(C)cc3)C2)cc1 (stereo not given)	none
COc1ccc(NC2(c3ccccc3)OC(=O)c3ccccc32)cc1 (stereo not given)	none (no result: RGS7-Gao, RGS16-Gao, RGS4-Gao reg, RGS8-Gao reg) | Biotin-avidin inactive | RGS8-Gao single inactive | RGS7-Gao single inactive | RGS16-Gao conf inactive | RGS4-Gao confirm inactive | RGS19-Gao conf inactive
N#C/C(=C\c1sc(N2CCOCC2)nc1-c1ccccc1)C(=O)Nc1cccc2ccccc12	RGS7-Gao 417.3[activator] | RGS-Gao 140.9
CNc1nc2cccnc2s1	RGS7-Gao inconclusive (no result: ABCG2 inh, ABCB1 block)
O=C(CN1CCN(Cc2ccc(Cl)cc2)C1=O)NCCCN1CCN(c2ccc(F)cc2)CC1	none
Cc1cc(C)c(NC(=O)CSc2ccc(-c3cccnc3)nn2)c(C)c1	none
Cc1nn(Cc2ccccc2)c(C)c1CCC(=O)O	none
CC(=O)N1CCc2c(sc(NC(=O)CN3C(=O)c4ccccc4C3=O)c2C(N)=O)C1	RGS7-Gao 156.9[activator] | RGS-Gao 145.7 | Biotin-avidin inactive | RGS8-Gao single inactive | RGS7-Gao single inactive | RGS16-Gao conf inactive | RGS4-Gao confirm inactive | RGS19-Gao conf inactive
CN1C(=O)N2CN(C3CCCCC3)CN3C(=O)N(C)C1C23 (stereo not given)	none
Cn1ccnc1SCC(=O)Nc1cccc2ccccc12	none
Cc1ccccc1C(=O)Nc1ccc(-c2nnc(SC(C)C(=O)O)n2C)cc1 (stereo not given)	RGS7-Gao inconclusive (no result: ABCG2 inh, ABCB1 block)
CN(Cc1ccon1)C(=O)CC1C(=O)NCCN1CC1CCCCC1 (stereo not given)	none
CCc1cccc2c(C(=O)CSc3nncn3-c3ccccc3OC)c[nH]c12	none
Cc1ccc(NC(=O)CSc2nc(C)c(Cc3ccccc3)c(=O)[nH]2)cc1	RGS7-Gao 22, RGS16-Gao 15, RGS4-Gao reg 29, RGS8-Gao reg 17 | Biotin-avidin inactive | RGS8-Gao single inactive | RGS7-Gao single inactive | RGS16-Gao conf inactive | RGS4-Gao confirm inactive | RGS19-Gao conf inactive
Cc1nc2c(cnn2-c2ccc(Cl)cc2)c(=O)n1-c1ccc(N2CCC(C)CC2)cc1	RGS7-Gao 171[activator], RGS4-Gao reg 150[activator] | Biotin-avidin inactive | RGS8-Gao single inactive | RGS7-Gao single inactive | RGS16-Gao conf inactive | RGS4-Gao confirm inactive | RGS19-Gao conf inactive
Cc1ccc(S(=O)(=O)N2CCN(S(=O)(=O)c3ccc4c(c3)OCCO4)CC2)cc1	RGS8-Gao reg 58 | RGS-Gao 55 | Biotin-avidin inactive | RGS8-Gao single inactive | RGS7-Gao single inactive | RGS16-Gao conf inactive | RGS4-Gao confirm inactive | RGS19-Gao conf inactive

Assay outcomes (PubChem)
